Data published in the RNAGym collection of RNA variant scans (doi:10.1002/anie.201605470).

B1: Osa-1-4 twister ribozyme (parent)
chain: CCGCCUAACACUGCCAAUGCCGGUCCCAAGCCCGGAUAAAAGUGGAGGGGGCGG

Variants of: B1
Experiment: self-cleavage, relative activity (ratio to wild type); higher = more cleavage; co-transcriptional
Procedure, shortened: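 A DNA template for a 54-nucleotide Oryza sativa twister ribozyme was synthesised with 97 % wild-type base and 1 % of each other base at the 48 positions downstream of the cleavage site. It was transcribed in vitro for 2 h at 37 °C, allowing co-transcriptional self-cleavage, then reverse-transcribed with a template-switching oligonucleotide, PCR-amplified and deep-sequenced. Cleavage status was scored from reads with or without upstream sequence. Relative activity is fraction cleaved normalised to wild type.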

Question: For CCGCCUAACACUGCCAAUGCCGGUCCCAAGCCCGGAUAGAAGGGGAGGGGGCGG [A39G U43G], which self-cleavage is on record?
Answer: Its self-cleavage is 0.36.

Question: For CCGCCUAACACUGCCAAUGCCGGUCCCAAGCCCGGAUAGAAGAGGAGGGGGCGG [A39G U43A], which self-cleavage is on record?
Answer: Its self-cleavage is 0.8.

Question: With CCGCCUAACACUGCCAAUGCCGGUCCCAAGCCCGGAUAGAAGCGGAGGGGGCGG [A39G U43C] as the variant, how does the self-cleavage read?
Answer: The self-cleavage was 0.24.

Question: For CCGCCUAACACUGCCAAUGCCGGACCCAAGCCCGGAUAGAAGUGGAGGGGGCGG [A39G U24A], which self-cleavage is on record?
Answer: The self-cleavage was 0.09.

Question: Which self-cleavage does the source give for CCGCCUAACACUGCCAAUGCCGGGCCCAAGCCCGGAUAGAAGUGGAGGGGGCGG [A39G U24G] here?
Answer: The self-cleavage was 0.02.

Question: For CCGCCUAACACUGCCAAUGCCGGCCCCAAGCCCGGAUAGAAGUGGAGGGGGCGG [A39G U24C], which self-cleavage is on record?
Answer: Its self-cleavage is 0.14.

Question: For CCGCCUAACAUUGCCAAUGCCGGUCCCAAGCCCGGAUAUAAGUGGAGGGGGCGG [A39U C11U], which self-cleavage is on record?
Answer: Its self-cleavage is 0.89.

Question: Which self-cleavage does the source give for CCGCCUAACAGUGCCAAUGCCGGUCCCAAGCCCGGAUAUAAGUGGAGGGGGCGG [A39U C11G] here?
Answer: The self-cleavage was 0.24.

Question: With CCGCCUAACAAUGCCAAUGCCGGUCCCAAGCCCGGAUAUAAGUGGAGGGGGCGG [A39U C11A] as the variant, how does the self-cleavage read?
Answer: Its self-cleavage is 0.38.

Question: With CCGCCUAACACCGCCAAUGCCGGUCCCAAGCCCGGAUAGAAGUGGAGGGGGCGG [A39G U12C] as the variant, how does the self-cleavage read?
Answer: Its self-cleavage is 0.19.

Question: For CCGCCUAACACGGCCAAUGCCGGUCCCAAGCCCGGAUAGAAGUGGAGGGGGCGG [A39G U12G], which self-cleavage is on record?
Answer: The self-cleavage was 0.28.

Question: For CCGCCUAACACAGCCAAUGCCGGUCCCAAGCCCGGAUAGAAGUGGAGGGGGCGG [A39G U12A], which self-cleavage is on record?
Answer: Its self-cleavage is 0.69.

Question: For CCGCCUAAUACUGCCAAUGCCGGUCCCAAGCCCGGAUAUAAGUGGAGGGGGCGG [A39U C9U], which self-cleavage is on record?
Answer: Its self-cleavage is 0.74.

Question: Which self-cleavage does the source give for CCGCCUAAAACUGCCAAUGCCGGUCCCAAGCCCGGAUAUAAGUGGAGGGGGCGG [A39U C9A] here?
Answer: Its self-cleavage is 0.33.

Question: For CCGCCUAAGACUGCCAAUGCCGGUCCCAAGCCCGGAUAUAAGUGGAGGGGGCGG [A39U C9G], which self-cleavage is on record?
Answer: The self-cleavage was 0.42.

Question: Which self-cleavage does the source give for CCGCCUAACACUGCCAAUGCCGGUCCCAAGCCCGGAUAGAAGUGGAGGGGGCGU [A39G G54U] here?
Answer: The self-cleavage was 0.8.

Question: For CCGCCUAACACUGCCAACGCCGGUCCCAAGCCCGGAUAGAAGUGGAGGGGGCGG [A39G U18C], which self-cleavage is on record?
Answer: The self-cleavage was 0.96.

Question: For CCGCCUAACACUGCCAAAGCCGGUCCCAAGCCCGGAUAGAAGUGGAGGGGGCGG [A39G U18A], which self-cleavage is on record?
Answer: The self-cleavage was 1.

Question: Which self-cleavage does the source give for CCGCCUAACACUGCCAAGGCCGGUCCCAAGCCCGGAUAGAAGUGGAGGGGGCGG [A39G U18G] here?
Answer: The self-cleavage was 0.87.

Question: For CCGCCUAUCACUGCCAAUGCCGGUCCCAAGCCCGGAUAUAAGUGGAGGGGGCGG [A39U A8U], which self-cleavage is on record?
Answer: Its self-cleavage is 0.16.

Question: For CCGCCUAGCACUGCCAAUGCCGGUCCCAAGCCCGGAUAUAAGUGGAGGGGGCGG [A39U A8G], which self-cleavage is on record?
Answer: Its self-cleavage is 0.31.

Question: For CCGCCUACCACUGCCAAUGCCGGUCCCAAGCCCGGAUAUAAGUGGAGGGGGCGG [A39U A8C], which self-cleavage is on record?
Answer: The self-cleavage was 0.08.

Question: For CCGCCUAACACUGCAAAUGCCGGUCCCAAGCCCGGAUAUAAGUGGAGGGGGCGG [A39U C15A], which self-cleavage is on record?
Answer: Its self-cleavage is 0.24.

Question: Which self-cleavage does the source give for CCGCCUAACACUGCUAAUGCCGGUCCCAAGCCCGGAUAUAAGUGGAGGGGGCGG [A39U C15U] here?
Answer: Its self-cleavage is 0.56.

Question: With CCGCCUAACACUGCGAAUGCCGGUCCCAAGCCCGGAUAUAAGUGGAGGGGGCGG [A39U C15G] as the variant, how does the self-cleavage read?
Answer: Its self-cleavage is 0.23.

Question: Which self-cleavage does the source give for CCGCCUAACACUGCCAAUGCCGGUCCCAAGCCCGGAUAUAGGUGGAGGGGGCGG [A39U A41G] here?
Answer: The self-cleavage was 0.26.

Question: For CCGCCUAACACUGCCAAUGCCGGUCCCAAGCCCGGAUAUACGUGGAGGGGGCGG [A39U A41C], which self-cleavage is on record?
Answer: Its self-cleavage is 0.66.

Question: Which self-cleavage does the source give for CCGCCUAACACUGCCAAUGCCGGUCCCAAGCCCGGAUAUAUGUGGAGGGGGCGG [A39U A41U] here?
Answer: The self-cleavage was 1.03.

Question: With CCGCCUAACACUGCCAAUGCCGGUCCCAAGCCCGGAUAUAAGUGGGGGGGGCGG [A39U A46G] as the variant, how does the self-cleavage read?
Answer: The self-cleavage was 0.04.

Question: Which self-cleavage does the source give for CCGCCUAACACUGCCAAUGCCGGUCCCAAGCCCGGAUAUAAGUGGCGGGGGCGG [A39U A46C] here?
Answer: Its self-cleavage is 0.05.

Question: Which self-cleavage does the source give for CCGCCUAACACUGCCAAUGCCGGUCCCAAGCCCGGAUAUAAGUGGUGGGGGCGG [A39U A46U] here?
Answer: The self-cleavage was 0.07.

Question: Which self-cleavage does the source give for CCGCCUAACACUGCCAAUGCCGGUCCCAAGCCCGGAUAUUAGUGGAGGGGGCGG [A39U A40U] here?
Answer: Its self-cleavage is 0.64.

Question: With CCGCCUAACACUGCCAAUGCCGGUCCCAAGCCCGGAUAUGAGUGGAGGGGGCGG [A39U A40G] as the variant, how does the self-cleavage read?
Answer: Its self-cleavage is 0.65.

Question: Which self-cleavage does the source give for CCGCCUAACACUGCCAAUGCCGGUCCCAAGCCCGGAUAUCAGUGGAGGGGGCGG [A39U A40C] here?
Answer: Its self-cleavage is 0.12.

Question: With CCGCCUAACACUGUCAAUGCCGGUCCCAAGCCCGGAUAUAAGUGGAGGGGGCGG [A39U C14U] as the variant, how does the self-cleavage read?
Answer: Its self-cleavage is 0.17.

Question: Which self-cleavage does the source give for CCGCCUAACACUGACAAUGCCGGUCCCAAGCCCGGAUAUAAGUGGAGGGGGCGG [A39U C14A] here?
Answer: The self-cleavage was 0.09.

Question: Which self-cleavage does the source give for CCGCCUAACACUGGCAAUGCCGGUCCCAAGCCCGGAUAUAAGUGGAGGGGGCGG [A39U C14G] here?
Answer: Its self-cleavage is 0.12.

Question: For CCGCCUAACACUGCCAAUGCCGGUCCCAAGCCCGGAAAGAAGUGGAGGGGGCGG [A39G U37A], which self-cleavage is on record?
Answer: The self-cleavage was 1.01.

Question: For CCGCCUAACACUGCCAAUGCCGGUCCCAAGCCCGGACAGAAGUGGAGGGGGCGG [A39G U37C], which self-cleavage is on record?
Answer: Its self-cleavage is 1.

Question: With CCGCCUAACACUGCCAAUGCCGGUCCCAAGCCCGGAGAGAAGUGGAGGGGGCGG [A39G U37G] as the variant, how does the self-cleavage read?
Answer: Its self-cleavage is 1.01.

Question: With CCGCCUAACACUGCCAAUGCGGGUCCCAAGCCCGGAUAUAAGUGGAGGGGGCGG [A39U C21G] as the variant, how does the self-cleavage read?
Answer: The self-cleavage was 0.07.

Question: Which self-cleavage does the source give for CCGCCUAACACUGCCAAUGCAGGUCCCAAGCCCGGAUAUAAGUGGAGGGGGCGG [A39U C21A] here?
Answer: The self-cleavage was 0.38.

Question: With CCGCCUAACACUGCCAAUGCCGGUCCCAAGCCCGGAUAUAAGUGGAGGGGGCGG [A39U] as the variant, how does the self-cleavage read?
Answer: Its self-cleavage is 1.

Question: With CCGCCUAACACUGCCAAUGUCGGUCCCAAGCCCGGAUAUAAGUGGAGGGGGCGG [A39U C20U] as the variant, how does the self-cleavage read?
Answer: Its self-cleavage is 0.96.

Question: With CCGCCUAACACUGCCAAUGACGGUCCCAAGCCCGGAUAUAAGUGGAGGGGGCGG [A39U C20A] as the variant, how does the self-cleavage read?
Answer: The self-cleavage was 0.84.

Question: With CCGCCUAACACUGCCAAUGGCGGUCCCAAGCCCGGAUAUAAGUGGAGGGGGCGG [A39U C20G] as the variant, how does the self-cleavage read?
Answer: Its self-cleavage is 0.09.

Question: For CCGCCUCACACUGCCAAUGCCGGUCCCAAGCCCGGAUAUAAGUGGAGGGGGCGG [A39U A7C], which self-cleavage is on record?
Answer: The self-cleavage was 0.04.

Question: With CCGCCUUACACUGCCAAUGCCGGUCCCAAGCCCGGAUAUAAGUGGAGGGGGCGG [A39U A7U] as the variant, how does the self-cleavage read?
Answer: Its self-cleavage is 0.08.

Question: Which self-cleavage does the source give for CCGCCUGACACUGCCAAUGCCGGUCCCAAGCCCGGAUAUAAGUGGAGGGGGCGG [A39U A7G] here?
Answer: Its self-cleavage is 0.2.
